Measurements from ChEMBL document CHEMBL1123783, “Synthesis and anticonvulsant activity of analogues of 4-amino-N-(1-phenylethyl)benzamide” (J Med Chem, 1987).

How the values were obtained:
Mus musculus [1] = experiment: Compound was evaluated for anticonvulsant activity against subcutaneous pentylenetetrazole-induced convulsions after 4 hr; C indicates no activity at 300 mg/kg.; type: functional, organism-based; design: dose 300 mg/kg
How it was run: (§1)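 Male Carworth Farms number-one mice were dosed ip in 30% PEG 400, at 30, 100 or 300 mg/kg (sometimes 600 mg/kg). Pentylenetetrazole, 85 mg/kg as a 0.5% solution, was injected subcutaneously in the posterior midline. Protection meant no episode of clonic spasms lasting at least 5 s during a 30-min observation period.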

Mus musculus [2] = experiment: Compound was evaluated for toxicity by rotarod assay method after 4 hr; C indicates no activity at 300 mg/kg.; type: organism-based; design: dose 300 mg/kg; details: in vivo
How it was run: (§2)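 Male Carworth Farms number-one mice received test compound intraperitoneally in 30% polyethylene glycol 400 at 30, 100 and 300 mg/kg, with 600 mg/kg in some cases. Neurological deficit was read at 30 min or 4 h after dosing on a 1-in.-diameter knurled plastic rod turning at 6 rpm. Toxicity was scored as failure to stay on the rod for 1 min.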

Mus musculus [3] = experiment: Compound was evaluated for anticonvulsant activity against maximal electric shock (MES) induced convulsions after 4 hr at a dose of 300 mg/kg; type: functional
Mus musculus [4] = species: Mus musculus; experiment: Compound was evaluated for anticonvulsant activity against maximal electric shock induced seizures; type: functional
How it was run: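 Male Carworth Farms number-one mice received the compound ip in 30% polyethylene glycol 400 before maximal electroshock testing, at several dose levels. The median effective dose (ED50) was obtained by the graphical method.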

Mus musculus [5] = experiment: Compound was evaluated for toxicity by rotarod assay method after 30 minutes; C indicates no activity at 300 mg/kg.; type: organism-based; design: dose 300 mg/kg; details: in vivo, 0.5 h; how it was run: as §2
Mus musculus [6] = experiment: Compound was evaluated for anticonvulsant activity against subcutaneous pentylenetetrazole-induced convulsions after 30 minutes; C indicates no activity at 300 mg/kg.; type: functional, organism-based; design: dose 300 mg/kg; how it was run: as §1
Mus musculus [7] = experiment: Compound was evaluated for anticonvulsant activity against maximal electric shock (MES) induced convulsions after 30 minutes at a dose of 100 mg/kg; type: functional
[8] = Compound was evaluated for anticonvulsant activity by rotarod procedure; type: ADME, organism-based; details: mouse, in vivo
How it was run: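 Male Carworth Farms mice were dosed ip in 30% PEG 400 and then placed on a knurled plastic rod 1 in. in diameter, rotating at 6 rpm. Neurotoxicity was failure to stay on the rod for 1 min. TD50 was derived graphically.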

Mus musculus [9] = experiment: Compound was evaluated for anticonvulsant activity against subcutaneous pentylenetetrazole-induced convulsions; type: functional; details: sc; how it was run: as §1
[10] = Protective index is the ratio of TD50 to ED50; type: ADME; details: for selectivity ratio: read-out: Protective index
How it was run: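 Protective index was calculated as rotorod TD50 divided by anti-MES ED50. Both were graphical median doses from ip dosing in 30% PEG 400 in male Carworth Farms mice.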

Mus musculus [11] = experiment: Compound was evaluated for anticonvulsant activity against subcutaneous pentylenetetrazole-induced convulsions after 4 hr; C is inactive at 300 mg/kg.; type: functional, organism-based; design: dose 300 mg/kg; how it was run: as §1
Mus musculus [12] = experiment: Compound was evaluated for toxicity by rotarod assay method after 4 hr; C is inactive at 300 mg/kg.; type: organism-based; design: dose 300 mg/kg; details: in vivo; how it was run: as §2
Mus musculus [13] = experiment: Compound was evaluated for toxicity by rotarod assay method after 30 minutes; C is inactive at 300 mg/kg.; type: organism-based; design: dose 300 mg/kg; details: in vivo, 0.5 h; how it was run: as §2
Mus musculus [14] = experiment: Compound was evaluated for anticonvulsant activity against maximal electric shock (MES) induced convulsions after 30 minutes;C is inactive at 300 mg/kg.; type: functional, organism-based; design: dose 300 mg/kg
Mus musculus [15] = experiment: Compound was evaluated for anticonvulsant activity against subcutaneous pentylenetetrazole-induced convulsions after 30 minutes;C is inactive at 300 mg/kg.; type: functional, organism-based; design: dose 300 mg/kg; how it was run: as §1
Mus musculus [16] = experiment: Compound was evaluated for anticonvulsant activity against maximal electric shock (MES) induced convulsions after 4 hr; C is inactive at 300 mg/kg.; type: functional, organism-based; design: dose 300 mg/kg
Mus musculus [17] = experiment: Compound was evaluated for anticonvulsant activity against maximal electric shock (MES) induced convulsions after 4 hr; C indicates no activity at 300 mg/kg.; type: functional, organism-based; design: dose 300 mg/kg
Mus musculus [18] = experiment: Compound was evaluated for anticonvulsant activity against maximal electric shock (MES) induced convulsions after 30 minutes; C indicates no activity at 300 mg/kg.; type: functional, organism-based; design: dose 300 mg/kg
Mus musculus [19] = experiment: Compound was evaluated for anticonvulsant activity against subcutaneous pentylenetetrazole-induced convulsions after 4 hr at a dose of 100 mg/kg; type: functional; how it was run: as §1
Mus musculus [20] = experiment: Compound was evaluated for toxicity by rotarod assay method after 30 minutes at a dose of 300 mg/kg; type: organism-based; design: dose 300 mg/kg; details: in vivo, 0.5 h; how it was run: as §2
Mus musculus [21] = experiment: Compound was evaluated for anticonvulsant activity against subcutaneous pentylenetetrazole-induced convulsions after 30 minutes at a dose of 300 mg/kg; type: functional; how it was run: as §1
Mus musculus [22] = experiment: Compound was evaluated for anticonvulsant activity against subcutaneous pentylenetetrazole-induced convulsions after 4 hr; D indicates no activity at 100 mg/kg; type: functional, organism-based; design: dose 100 mg/kg; how it was run: as §1
Mus musculus [23] = experiment: Compound was evaluated for toxicity by rotarod assay method after 30 minutes at a dose of 100 mg/kg; type: organism-based; design: dose 100 mg/kg; details: in vivo, 0.5 h; how it was run: as §2
Mus musculus [24] = experiment: Compound was evaluated for anticonvulsant activity against maximal electric shock (MES) induced convulsions after 4 hr at a dose of 100 mg/kg; type: functional
Mus musculus [25] = experiment: Compound was evaluated for toxicity by rotarod assay method after 4 hr at a dose of 100 mg/kg; type: organism-based; design: dose 100 mg/kg; details: in vivo; how it was run: as §2
Mus musculus [26] = experiment: Compound was evaluated for anticonvulsant activity against subcutaneous pentylenetetrazole-induced convulsions after 30 minutes; D indicates no activity at 100 mg/kg; type: functional, organism-based; design: dose 100 mg/kg; how it was run: as §1
Mus musculus [27] = experiment: Compound was evaluated for anticonvulsant activity against maximal electric shock (MES) induced convulsions after 30 minutes at a dose of 30 mg/kg; type: functional
Mus musculus [28] = experiment: Compound was evaluated for toxicity by rotarod assay method after 4 hr at a dose of 300 mg/kg; type: organism-based; design: dose 300 mg/kg; details: in vivo; how it was run: as §2
Mus musculus [29] = experiment: Compound was evaluated for anticonvulsant activity against subcutaneous pentylenetetrazole-induced convulsions after 4 hr at a dose of 300 mg/kg; type: functional; how it was run: as §1
Mus musculus [30] = experiment: Compound was evaluated for anticonvulsant activity against maximal electric shock (MES) induced convulsions after 30 minutes; C is inactive at 300 mg/kg.; type: functional, organism-based; design: dose 300 mg/kg

In the case of `CCCC(NC(=O)c1ccc(N)cc1)c1ccccc1` (stereo unspecified), the Activity (Mus musculus [1]) is reported as “No activity at 300 mg/kg”, the Toxicity (Mus musculus [2]) is reported as “No activity at 300 mg/kg” and the Activity (Mus musculus [3]) is reported as 2. For the same compound, the ED50 (Mus musculus [4]) was 93.9 mg/kg, the Toxicity (Mus musculus [5]) was “No activity at 300 mg/kg” and the Activity (Mus musculus [6]) was “No activity at 300 mg/kg”. For the same compound, the Activity (Mus musculus [7]) was 3, the TD50 [8] was 378 mg/kg and the ED50 (Mus musculus [9]) was 78.8 mg/kg. For the same compound, the Protective index [10] was 4.8 and the selectivity ratio [10] was 4.03.
For `Cc1ccc(C(C)NC(=O)c2ccc(N)cc2)cc1` (stereo unspecified), the Activity (Mus musculus [11]) was “No activity at 300 mg/kg”, the Toxicity (Mus musculus [12]) was “No activity at 300 mg/kg” and the Toxicity (Mus musculus [13]) was “No activity at 300 mg/kg”. For the same compound, the Activity (Mus musculus [14]) was “No activity at 300 mg/kg”, the Activity (Mus musculus [15]) was “No activity at 300 mg/kg” and the Activity (Mus musculus [16]) was “No activity at 300 mg/kg”.
With `COc1ccc(C(C)NC(=O)c2ccc(N)cc2)cc1` (stereo unspecified) the Toxicity (Mus musculus [2]) was “No activity at 300 mg/kg”, the Activity (Mus musculus [17]) was “No activity at 300 mg/kg” and the Toxicity (Mus musculus [5]) was “No activity at 300 mg/kg”. The Activity (Mus musculus [6]) was “No activity at 300 mg/kg”, the Activity (Mus musculus [18]) was “No activity at 300 mg/kg” and the Activity (Mus musculus [19]) was 3.
For `CCCCC(NC(=O)c1ccc(N)cc1)c1ccccc1` (stereo unspecified), the Activity (Mus musculus [1]) was “No activity at 300 mg/kg”, the Toxicity (Mus musculus [2]) was “No activity at 300 mg/kg” and the Activity (Mus musculus [3]) was 2. The Toxicity (Mus musculus [20]) was 2, the ED50 (Mus musculus [4]) was 73.7 mg/kg and the Activity (Mus musculus [7]) was 3. The TD50 [8] was 332 mg/kg, the ED50 (Mus musculus [9]) was 161 mg/kg and the Activity (Mus musculus [21]) was 2. For the same compound, the Protective index [10] was 2.06.
In the case of `CCOC(=O)C(=O)Nc1ccc(C(=O)NC(C)c2ccccc2)cc1` (stereo unspecified), the Activity (Mus musculus [1]) is reported as “No activity at 300 mg/kg”, the Toxicity (Mus musculus [2]) is reported as “No activity at 300 mg/kg” and the Activity (Mus musculus [17]) is reported as “No activity at 300 mg/kg”. For the same compound, the Toxicity (Mus musculus [20]) was 2, the Activity (Mus musculus [6]) was “No activity at 300 mg/kg” and the Activity (Mus musculus [18]) was “No activity at 300 mg/kg”.
With `CNCc1ccc(C(=O)NC(C)c2ccccc2)cc1` (stereo unspecified) the Activity (Mus musculus [22]) was “No activity at 100 mg/kg”, the ED50 (Mus musculus [4]) was 13.5 mg/kg and the Toxicity (Mus musculus [23]) was 3. The Activity (Mus musculus [24]) was 3, the Toxicity (Mus musculus [25]) was 3 and the Activity (Mus musculus [26]) was “No activity at 100 mg/kg”. For the same compound, the Activity (Mus musculus [27]) was 4, the TD50 [8] was 22.4 mg/kg and the selectivity ratio [10] was 1.66.
With `CNc1ccc(C(=O)NCc2ccccc2)cc1` the Activity (Mus musculus [11]) was “No activity at 300 mg/kg”, the Toxicity (Mus musculus [12]) was “No activity at 300 mg/kg” and the Toxicity (Mus musculus [13]) was “No activity at 300 mg/kg”. For the same compound, the Activity (Mus musculus [14]) was “No activity at 300 mg/kg”, the Activity (Mus musculus [15]) was “No activity at 300 mg/kg” and the Activity (Mus musculus [16]) was “No activity at 300 mg/kg”.
For `CC(=O)Nc1ccc(C(=O)NC(C)c2ccccc2)cc1` (stereo unspecified), the Activity (Mus musculus [11]) was “No activity at 300 mg/kg”, the Toxicity (Mus musculus [12]) was “No activity at 300 mg/kg” and the Toxicity (Mus musculus [13]) was “No activity at 300 mg/kg”. The Activity (Mus musculus [14]) was “No activity at 300 mg/kg”, the Activity (Mus musculus [15]) was “No activity at 300 mg/kg” and the Activity (Mus musculus [16]) was “No activity at 300 mg/kg”.
Work on `CCC(NC(=O)c1ccc(N)cc1)c1ccccc1` (stereo unspecified) yielded an ED50 (Mus musculus [4]) of 54.3 mg/kg, a Toxicity (Mus musculus [23]) of 3 and an Activity (Mus musculus [24]) of 3. For the same compound, the Toxicity (Mus musculus [28]) was 2, the Activity (Mus musculus [29]) was 2 and the Activity (Mus musculus [7]) was 3. For the same compound, the TD50 [8] was 95.4 mg/kg, the ED50 (Mus musculus [9]) was 54.1 mg/kg and the Activity (Mus musculus [21]) was 2. The selectivity ratio [10] was 1.76.
For `CCOC(=O)Nc1ccc(C(=O)NC(C)c2ccccc2)cc1` (stereo unspecified), the Activity (Mus musculus [11]) was “No activity at 300 mg/kg”, the Toxicity (Mus musculus [12]) was “No activity at 300 mg/kg” and the Toxicity (Mus musculus [13]) was “No activity at 300 mg/kg”. The Activity (Mus musculus [30]) was “No activity at 300 mg/kg”, the Activity (Mus musculus [15]) was “No activity at 300 mg/kg” and the Activity (Mus musculus [16]) was “No activity at 300 mg/kg”.
